# An excerpt weighted towards active compounds, which were near 1.9% of everything screened.
# RanGTP-Imp inh: inhibitors of RanGTP-importin-beta interaction, primary screen, biochemical, FRET, CFP-Ran, YFP-importin-beta, homogeneous. Ran GTPase (GTP-bound) - importin-beta complex. cell-free CFP-Ran/YFP-importin-beta FRET ratio. inhibition, % (test concentration not listed). hit rate 1.1% among 300,000. AID 2216, 2009;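 active = more than half of the replicate wells show a fall in the fluorescence ratio signal beyond about 16%, limit read from the data, passing the limit was not always enough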;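 note: 0% = DMSO wells and 100% = Ran loaded with GDP instead of GTP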
# Runt-SMMHC FRET: inhibitors of RUNX1 Runt–CBFb-SMMHC binding, primary screen, biochemical, FRET, Cerulean-Runt, Venus-CBFb-SMMHC, uHTS; Runt-related transcription factor 1 (Homo sapiens) + Core-binding factor subunit beta …; Cerulean-Runt/Venus-CBFb-SMMHC FRET ratio 530/480, 1 h; inhibition, % at 20 µM; hit rate 0.74% among 220,000;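 active = mean inhibition across duplicate retests at 20 µM reaching about 50%, limit read from the data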;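 note: 0% = DMSO wells and 100% = wells with excess untagged CBFb-SMMHC; inhibitors lower the FRET ratio by blocking Runt binding to CBFb-SMMHC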
# Runt-CBFb FRET: inhibitors of RUNX1 Runt–CBFb binding, primary screen, biochemical, FRET, Cerulean-Runt, Venus-CBFb, uHTS; inhibition, % at 20 µM; hit rate 0.46% among 220,000; AID 1496, 2009; Runt-related transcription factor 1 (Homo sapiens) + Core-binding factor subunit beta …; Cerulean-Runt/Venus-CBFb FRET ratio 530/480, 1 h;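 active = inhibition over about 50% at 20 µM in the single-dose screen, limit read from the data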;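 note: 0% = DMSO wells and 100% = excess unlabeled CBFb competitor control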
#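 Buffer or medium: Tris pH 7.5 buffer with BSA. Assay system: Cerulean-labeled Runt domain protein. Amount: each fluorescent fusion protein 100 nM. Read-out basis: loss of energy transfer signal. Incubation: 1 h compound exposure, room temperature. Probe or stimulus: Venus-CBFb binding partner, 100 nM. Detection: FRET, excitation 422 nm, emission at 530 and 480 nm.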
# TbHK1 inh: Trypanosoma brucei hexokinase 1 inhibitors, primary screen, biochemical, G6PDH-coupled NADH absorbance, MLSCN library; hexokinase 1 [Trypanosoma brucei]; recombinant TbHK1, G6PDH-coupled NADH A340; inhibition, % at 10 µM; hit rate 0.11% among 220,000; AID 1430, 2008;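 active = inhibition of 50% or more in the single-dose primary screen; inactive = inhibition below 50%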
# Hck Nef HTS: inhibitors of Nef-activated human Hck kinase, primary screen, biochemical, Z-Lyte FRET, 384-well, Hck-YEEI; AID 463187, 2010; Tyrosine-protein kinase HCK (Homo sapiens), P08631; inhibition, % at 20 µM; hit rate 0.68% among 220,000; Recombinant Hck-YEEI plus Nef, Z-Lyte FRET kinase assay;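 active = Hck-Nef kinase inhibition above about 50%, limit read from the data; inactive = inhibition below that limit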;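 note: 0% = DMSO with Hck plus Nef and 100% = Hck alone without Nef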
# Target sequence (P08631 whole entry, looked up): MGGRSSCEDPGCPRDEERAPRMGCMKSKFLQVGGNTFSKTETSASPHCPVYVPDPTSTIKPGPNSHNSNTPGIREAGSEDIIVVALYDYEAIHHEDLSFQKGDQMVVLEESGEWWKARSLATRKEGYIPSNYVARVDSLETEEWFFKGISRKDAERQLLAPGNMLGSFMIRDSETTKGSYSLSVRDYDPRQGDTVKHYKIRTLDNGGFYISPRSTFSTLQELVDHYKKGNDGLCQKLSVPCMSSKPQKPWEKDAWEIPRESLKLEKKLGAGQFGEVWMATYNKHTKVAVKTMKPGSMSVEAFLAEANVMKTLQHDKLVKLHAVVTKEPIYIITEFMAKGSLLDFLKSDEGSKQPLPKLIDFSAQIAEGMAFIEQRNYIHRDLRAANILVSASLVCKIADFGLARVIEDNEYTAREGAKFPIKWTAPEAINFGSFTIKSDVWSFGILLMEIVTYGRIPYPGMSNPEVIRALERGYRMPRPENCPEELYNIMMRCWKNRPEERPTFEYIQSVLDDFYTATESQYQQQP
# G6PDH ctr: Leuconostoc G6PDH inhibition, confirmation, counter-screen for TbHK1 inhibitor project, biochemical, DPI cherry-picked compounds, single concentration; shares compounds with TbHK1 inh; purified G6PDH, NADH absorbance, 1 h; inhibition, % at 10 µM; hit rate 7% among 210; AID 2516, 2010;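 active = at least 50% inhibition in the glucose-6-phosphate dehydrogenase coupled counterscreen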
# TbHK1 confirm: TbHK1 inhibitor retest, confirmation, biochemical, DPI cherry-picked primary actives; shares compounds with TbHK1 inh; recombinant TbHK1, G6PDH-coupled NADH A340 absorbance; inhibition, % at 10 µM; hit rate 10% among 210; AID 2560, 2010;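 active = inhibition of at least 50% in both of the two screening runs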;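 note: 0% and 100% set by the maximum and minimum signal control wells on each plate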
# Active calls of the source: *; ? = inconclusive; . = not tested or not shown; ! = not confirmed by another sample.
SMILES,RanGTP-Imp inh,Runt-SMMHC FRET,Runt-CBFb FRET,TbHK1 inh,Hck Nef HTS,G6PDH ctr,TbHK1 confirm
Fc1cccc(NC(=S)NCc2ccccn2)c1,1,3,2,52*,-2,4,1
CCCCCOC(=O)NCC(O)c1ccccc1 (centres undefined),?,2,-1,53*,5,-2,3
O=C(Cn1sc2ccccc2c1=O)NC12CC3CC(CC(C3)C1)C2,0,25,-55,66*,39,-14,85*
CC(NC(=O)c1ccco1)c1nc(-c2ccccc2Cl)no1 (centres undefined),-7,.,.,.,.,.,.
CCS(=O)(=O)c1ccc(O)c(NC(=O)Nc2ccccc2)c1,-1,-3,0,50*,2,-3,2
Nc1cc(-c2ccccc2)n2c(n1)nc1ccccc12,8,-1,1,-16,24,.,.
Cc1ccc2oc(=O)c3cc(C(=O)NCCCN4CCCCCC4)sc3c2c1,3,.,.,.,.,.,.
COc1ccc(C2CC(=O)N3CN(Cc4ccco4)CSC3=C2C#N)cc1 (centres undefined),4,25,29,-2,-1,.,.
COc1cccc(CNC(=O)c2ccc3nc[nH]c3c2)c1,1,-11,1,67*,7,0,-1
Cc1ccc(N=Nc2c(C)[nH]n(C(N)=S)c2=O)cc1,0,-2,-2,0,-33,.,.
CC(=O)Nc1nc2n(n1)C(c1ccc(Cl)cc1)C=C(C)N2 (centres undefined),-1,83*,31,-6,16,.,.
COC(=O)C1=C(C)N(C)C(C)=C(C(=O)OC)C1c1ccsc1,2,0,-2,-12,0,.,.
CCCOc1ccc(C(CC(=O)O)NC(=O)C23CC4CC(CC(C4)C2)C3)cc1 (centres undefined),7,-1,-2,60*,-17,-30,2
COc1ccc(CCNC(=O)Cn2nnc(-c3ccc(N4CCOCC4)cc3)n2)cc1OC,2,0,-2,51*,6,-19,-17
CCCCc1ccc(/C=C2/C(=O)ON=C2c2ccccc2)s1,1,-7,-1,55*,4,-37,55*
CCCCC(=O)N1CCN(c2nc3ccc(Cl)cc3s2)CC1,-1,.,.,.,.,.,.
COC(=O)C1C(c2ccccc2)C(C(=O)N2CCN(C)CC2)C1c1ccccc1 (centres undefined),6,6,-2,53*,3,-10,-14
NC(Cc1cccc2nsnc12)C(=O)O (centres undefined),10,1,-1,58*,3,-18,-7
O=C(CSc1n[nH]c(-c2ccccc2O)n1)N1CCCc2ccccc21,6,4,0,64*,8,-4,-1
O=C(Cn1cnc2c(nnn2Cc2ccc(F)cc2)c1=O)Nc1ccc2c(c1)OCCO2,4,.,.,.,.,.,.
CCN1C(=O)[C@H]2[C@@H](c3ccc(-c4ccccc4)cc3)N3CCC[C@@]3(C(=O)OC)[C@H]2C1=O,-1,.,.,.,.,.,.
COc1cc2nc(N3CCN(C(=O)c4ccco4)CC3)nc(N)c2cc1OC,25*!,-1,0,-24,2,.,.
